According to ChEMBL document CHEMBL3351764, “Design, synthesis and biological activity of flavonoid derivatives as selective agonists for neuromedin U 2 receptor” (Bioorg Med Chem, 2014):
Active and inactive are the calls of the source. The rule behind the calls is not given here.

Columns and labels:
[1] = biological target: Adenosine receptor A2a (Homo sapiens) (UniProt P29274); assay: Agonist activity at human A2a receptor at 100 uM to 5 mM
[2] = biological target: T1, Adenosine receptor A3 (Homo sapiens) (UniProt P0DMS8); assay: Agonist activity at human A3 receptor at 100 uM to 5 mM
T1 sequence (whole entry): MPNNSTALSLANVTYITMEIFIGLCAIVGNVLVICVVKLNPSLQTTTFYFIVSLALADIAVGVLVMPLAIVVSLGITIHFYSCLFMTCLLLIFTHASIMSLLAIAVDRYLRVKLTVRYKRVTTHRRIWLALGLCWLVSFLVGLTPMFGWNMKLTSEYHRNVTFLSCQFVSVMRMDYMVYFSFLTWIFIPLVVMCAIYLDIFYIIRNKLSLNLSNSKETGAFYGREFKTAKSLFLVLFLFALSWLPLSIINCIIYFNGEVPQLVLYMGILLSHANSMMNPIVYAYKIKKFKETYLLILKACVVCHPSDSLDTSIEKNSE

[3] = biological target: T2, 5-hydroxytryptamine receptor 2C (Homo sapiens) (UniProt P28335); assay: Agonist activity at human 5HT2C receptor at 100 uM to 5 mM
T2 sequence (whole entry): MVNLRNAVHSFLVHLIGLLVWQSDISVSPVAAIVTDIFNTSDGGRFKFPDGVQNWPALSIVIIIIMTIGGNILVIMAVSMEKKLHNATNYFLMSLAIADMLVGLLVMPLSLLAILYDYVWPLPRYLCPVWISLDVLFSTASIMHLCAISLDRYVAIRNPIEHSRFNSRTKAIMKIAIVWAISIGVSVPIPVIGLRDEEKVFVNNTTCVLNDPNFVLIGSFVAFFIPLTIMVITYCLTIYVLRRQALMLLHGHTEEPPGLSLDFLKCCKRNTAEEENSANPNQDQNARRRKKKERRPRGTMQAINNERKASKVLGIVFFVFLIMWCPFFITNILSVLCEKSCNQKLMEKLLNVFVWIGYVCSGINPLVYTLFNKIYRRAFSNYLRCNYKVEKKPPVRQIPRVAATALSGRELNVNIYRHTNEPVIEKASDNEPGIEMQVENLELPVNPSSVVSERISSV

[4] = biological target: D(1A) dopamine receptor (Homo sapiens) (UniProt P21728); assay: Agonist activity at human D1 receptor at 100 uM to 5 mM
[5] = biological target: T3, Adenosine receptor A1 (Homo sapiens) (UniProt P30542); assay: Agonist activity at human A1 receptor at 100 uM to 5 mM
T3 sequence (whole entry): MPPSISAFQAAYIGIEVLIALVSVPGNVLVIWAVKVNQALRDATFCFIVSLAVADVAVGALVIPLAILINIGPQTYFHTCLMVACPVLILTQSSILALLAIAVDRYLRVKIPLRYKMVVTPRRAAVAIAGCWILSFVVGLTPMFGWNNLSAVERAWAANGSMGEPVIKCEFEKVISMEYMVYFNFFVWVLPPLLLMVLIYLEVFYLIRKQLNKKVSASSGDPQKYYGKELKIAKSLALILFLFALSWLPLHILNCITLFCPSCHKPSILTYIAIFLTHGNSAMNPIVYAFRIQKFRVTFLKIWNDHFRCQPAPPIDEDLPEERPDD

[6] = biological target: Melanocortin receptor 4 (Mus musculus) (UniProt P56450); assay: Agonist activity at mouse MC4 receptor at 100 uM to 5 mM
[7] = biological target: Adrenocorticotropic hormone receptor (Mus musculus) (UniProt Q64326); assay: Agonist activity at mouse MC2 receptor at 100 uM to 5 mM
[8] = biological target: Neuromedin-U receptor 2 (Homo sapiens, UniProt Q9GZQ4); assay: Agonist activity at human NMU2R transfected in HEK293 cells after 7 hrs by luciferase reporter gene assay; assay type: cell-based
How it was run: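 HEK-293 cells were stably co-transfected with a reporter gene construct and human NMU2R cDNA in pcDNA3.1(+), maintained under G418 selection at 37 °C in 5% CO2, then seeded and incubated overnight. Compounds were added at various concentrations for 7 h at 37 °C, followed by Bright-Glo luciferase read-out. Forskolin and NMU served as positive controls. EC50 was fitted by four-parameter logistic regression; means ± SEM of three independent experiments.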

[9] = biological target: Melanocortin receptor 4 (Homo sapiens) (UniProt P32245); assay: Agonist activity at human MC4 receptor at 100 uM to 5 mM
[10] = biological target: T4, Muscarinic acetylcholine receptor M1 (Homo sapiens) (UniProt P11229); assay: Agonist activity at human M1 receptor at 100 uM to 5 mM
T4 sequence (whole entry): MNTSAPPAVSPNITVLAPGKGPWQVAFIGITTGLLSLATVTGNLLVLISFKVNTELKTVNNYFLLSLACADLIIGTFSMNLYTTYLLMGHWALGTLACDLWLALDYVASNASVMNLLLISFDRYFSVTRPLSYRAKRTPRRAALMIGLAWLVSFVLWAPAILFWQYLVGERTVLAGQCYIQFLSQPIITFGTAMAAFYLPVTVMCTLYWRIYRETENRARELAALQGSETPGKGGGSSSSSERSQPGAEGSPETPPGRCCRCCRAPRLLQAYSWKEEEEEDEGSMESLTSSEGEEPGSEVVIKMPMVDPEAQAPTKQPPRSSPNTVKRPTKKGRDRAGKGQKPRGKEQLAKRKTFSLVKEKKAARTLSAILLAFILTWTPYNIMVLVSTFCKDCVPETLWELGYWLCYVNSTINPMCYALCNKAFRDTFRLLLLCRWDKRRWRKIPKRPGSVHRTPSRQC

D(1A) dopamine receptor (Homo sapiens), sequence (P21728 whole entry): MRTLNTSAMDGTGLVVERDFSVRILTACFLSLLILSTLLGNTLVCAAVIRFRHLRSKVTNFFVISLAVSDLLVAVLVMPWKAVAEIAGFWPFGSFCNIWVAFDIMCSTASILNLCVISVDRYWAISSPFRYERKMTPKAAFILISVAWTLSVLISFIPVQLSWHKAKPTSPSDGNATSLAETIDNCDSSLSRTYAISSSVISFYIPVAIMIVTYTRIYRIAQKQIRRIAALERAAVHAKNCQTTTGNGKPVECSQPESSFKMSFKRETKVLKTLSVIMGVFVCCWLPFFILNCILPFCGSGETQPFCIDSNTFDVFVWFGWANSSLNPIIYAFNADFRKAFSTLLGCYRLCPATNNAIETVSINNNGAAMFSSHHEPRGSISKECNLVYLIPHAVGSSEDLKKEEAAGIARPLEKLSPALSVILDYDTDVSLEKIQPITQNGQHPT
Melanocortin receptor 4 (Homo sapiens), sequence (P32245 whole entry): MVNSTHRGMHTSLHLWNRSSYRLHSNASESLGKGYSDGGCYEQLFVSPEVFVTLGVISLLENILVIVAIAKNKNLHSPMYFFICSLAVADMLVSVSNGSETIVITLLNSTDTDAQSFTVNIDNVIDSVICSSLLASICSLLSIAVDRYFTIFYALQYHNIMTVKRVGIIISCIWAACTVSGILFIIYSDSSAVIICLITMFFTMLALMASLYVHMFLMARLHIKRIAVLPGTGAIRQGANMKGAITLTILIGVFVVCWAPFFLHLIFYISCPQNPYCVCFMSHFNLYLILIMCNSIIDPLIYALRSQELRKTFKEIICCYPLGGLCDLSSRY
Adenosine receptor A2a (Homo sapiens), sequence (P29274 whole entry): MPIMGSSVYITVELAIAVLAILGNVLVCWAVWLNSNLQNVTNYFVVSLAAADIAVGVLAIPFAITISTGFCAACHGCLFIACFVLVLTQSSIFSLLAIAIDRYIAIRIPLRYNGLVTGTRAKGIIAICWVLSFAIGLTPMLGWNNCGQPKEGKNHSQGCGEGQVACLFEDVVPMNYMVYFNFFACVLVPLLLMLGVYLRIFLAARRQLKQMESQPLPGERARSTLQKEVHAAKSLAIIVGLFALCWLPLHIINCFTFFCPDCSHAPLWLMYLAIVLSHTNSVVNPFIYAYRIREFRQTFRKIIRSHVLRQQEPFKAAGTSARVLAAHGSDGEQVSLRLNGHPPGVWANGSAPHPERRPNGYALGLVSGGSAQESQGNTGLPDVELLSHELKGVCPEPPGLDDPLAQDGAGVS
Adrenocorticotropic hormone receptor (Mus musculus), sequence (Q64326 whole entry): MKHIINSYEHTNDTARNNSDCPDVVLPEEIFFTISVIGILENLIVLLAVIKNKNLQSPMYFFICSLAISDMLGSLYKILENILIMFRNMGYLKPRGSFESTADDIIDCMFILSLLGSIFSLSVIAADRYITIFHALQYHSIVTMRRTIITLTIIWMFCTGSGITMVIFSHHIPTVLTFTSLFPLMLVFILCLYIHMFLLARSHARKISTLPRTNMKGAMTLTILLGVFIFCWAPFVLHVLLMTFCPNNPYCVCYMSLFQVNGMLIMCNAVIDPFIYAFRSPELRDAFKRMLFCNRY
Melanocortin receptor 4 (Mus musculus), sequence (P56450 whole entry): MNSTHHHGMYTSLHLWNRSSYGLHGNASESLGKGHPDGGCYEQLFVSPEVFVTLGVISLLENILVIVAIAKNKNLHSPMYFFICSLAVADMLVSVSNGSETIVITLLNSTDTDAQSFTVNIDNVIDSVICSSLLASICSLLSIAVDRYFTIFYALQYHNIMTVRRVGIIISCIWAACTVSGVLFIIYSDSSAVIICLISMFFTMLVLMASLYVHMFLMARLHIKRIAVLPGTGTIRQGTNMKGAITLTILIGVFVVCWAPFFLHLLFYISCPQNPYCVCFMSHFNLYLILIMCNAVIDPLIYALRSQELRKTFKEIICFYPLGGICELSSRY
Neuromedin-U receptor 2, sequence (Q9GZQ4 whole entry): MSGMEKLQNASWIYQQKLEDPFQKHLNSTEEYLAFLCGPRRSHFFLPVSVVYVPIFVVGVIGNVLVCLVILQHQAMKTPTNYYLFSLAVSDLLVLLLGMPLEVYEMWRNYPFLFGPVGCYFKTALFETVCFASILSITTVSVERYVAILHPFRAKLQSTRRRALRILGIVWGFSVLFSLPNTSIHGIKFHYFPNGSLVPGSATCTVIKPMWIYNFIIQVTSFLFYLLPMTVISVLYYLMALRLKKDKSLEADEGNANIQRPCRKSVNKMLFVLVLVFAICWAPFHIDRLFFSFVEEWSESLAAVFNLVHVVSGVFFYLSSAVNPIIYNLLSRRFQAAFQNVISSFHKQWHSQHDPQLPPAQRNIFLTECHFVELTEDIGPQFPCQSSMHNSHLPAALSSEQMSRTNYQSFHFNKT

| Compound | Activity [1] | Activity [2] | Activity [3] | Activity [4] | Activity [5] | Activity [6] | Activity [7] | EC50 ([8]; hek293) | Activity [9] | Activity [10] | EC50 ([8]; read-out: EC50) [µM] |
| --- | --- | --- | --- | --- | --- | --- | --- | --- | --- | --- | --- |
| COc1ccc(C2C=Cc3ccccc3O2)cc1 (racemic) | inactive | inactive | inactive | inactive | inactive | inactive | inactive | Not Active | inactive | inactive | – |
| COc1ccc(-c2oc3ccccc3c(=O)c2O)cc1O | inactive | inactive | inactive | inactive | inactive | inactive | inactive | Not Active | inactive | inactive | – |
| O=c1c(O)c(-c2c(F)ccc(F)c2Cl)oc2ccccc12 | inactive | inactive | inactive | inactive | inactive | inactive | inactive | Not Active | inactive | inactive | – |
| COc1cccc(-c2oc3ccccc3c(=O)c2O)c1 | inactive | inactive | inactive | inactive | inactive | inactive | inactive | Not Active | inactive | inactive | – |
| CCN(CC)c1ccc(-c2oc3ccccc3c(=O)c2O)cc1 | inactive | inactive | inactive | inactive | inactive | inactive | inactive | Not Active | inactive | inactive | – |
| Fc1ccccc1C1C=Cc2ccccc2O1 (racemic) | inactive | inactive | inactive | inactive | inactive | inactive | inactive | Not Active | inactive | inactive | – |
| O=c1cc(-c2ccc(O)cc2)oc2ccccc12 | inactive | inactive | inactive | inactive | inactive | inactive | inactive | Not Active | inactive | inactive | – |
| COc1c(-c2cc(Br)ccc2F)oc2ccccc2c1=O | inactive | inactive | inactive | inactive | inactive | inactive | inactive | Not Active | inactive | inactive | – |
| COc1cc(-c2oc3ccccc3c(=O)c2O)ccc1O | inactive | inactive | inactive | inactive | inactive | inactive | inactive | Not Active | inactive | inactive | – |
| O=c1c(OCCO)c(-c2cc(Br)ccc2F)oc2ccccc12 | inactive | inactive | inactive | inactive | inactive | inactive | inactive | – | inactive | inactive | 47 |
| O=c1c(O)c(-c2cccc(Cl)c2F)oc2ccccc12 | inactive | inactive | inactive | inactive | inactive | inactive | inactive | – | inactive | inactive | 31.1 |
| O=c1cc(-c2ccccc2F)oc2ccccc12 | inactive | inactive | inactive | inactive | inactive | inactive | inactive | Not Active | inactive | inactive | – |
| COc1ccc(C2C=Cc3ccccc3O2)cc1O (racemic) | inactive | inactive | inactive | inactive | inactive | inactive | inactive | Not Active | inactive | inactive | – |
| O=c1c(O)c(-c2c(F)cccc2Cl)oc2ccccc12 | inactive | inactive | inactive | inactive | inactive | inactive | inactive | Not Active | inactive | inactive | – |
| Clc1ccc(C2C=Cc3ccccc3O2)c(Cl)c1 (racemic) | inactive | inactive | inactive | inactive | inactive | inactive | inactive | Not Active | inactive | inactive | – |
| O=c1c(O)c(-c2ccc(Br)cc2F)oc2ccccc12 | inactive | inactive | inactive | inactive | inactive | inactive | inactive | – | inactive | inactive | 73 |
| CN(C)c1ccc(C2C=Cc3ccccc3O2)cc1 (racemic) | inactive | inactive | inactive | inactive | inactive | inactive | inactive | Not Active | inactive | inactive | – |
